From PubChem BioAssay come the findings set out here.

A short description of assay [1]: reducers of endogenous Her2 protein level, primary screen, SKBR3 breast tumor cells, AlphaScreen, ATP viability (AID 461;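 active = Her2 level under about 52% in both replicate screens, with viability over 70% of control, limit read from the data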;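 as to Her2 level: lower value means less Her2 protein in the cells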;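 as to viability: percent of carrier control wells set as 100% viability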). The following applies: 18-24 h, measured here: SKBR3 viability, ATP luminescence, at 10 µM. (Alpha assays give light when donor and acceptor beads are brought close together.)
The target of assay [2] is Receptor tyrosine-protein kinase erbB-2 (Homo sapiens) (UniProt P04626). The assay is described as above. The following applies: 18-24 h, at 10 µM, stronger effect = lower value.
Sequence of Receptor tyrosine-protein kinase erbB-2 (Homo sapiens) (P04626 whole entry, looked up): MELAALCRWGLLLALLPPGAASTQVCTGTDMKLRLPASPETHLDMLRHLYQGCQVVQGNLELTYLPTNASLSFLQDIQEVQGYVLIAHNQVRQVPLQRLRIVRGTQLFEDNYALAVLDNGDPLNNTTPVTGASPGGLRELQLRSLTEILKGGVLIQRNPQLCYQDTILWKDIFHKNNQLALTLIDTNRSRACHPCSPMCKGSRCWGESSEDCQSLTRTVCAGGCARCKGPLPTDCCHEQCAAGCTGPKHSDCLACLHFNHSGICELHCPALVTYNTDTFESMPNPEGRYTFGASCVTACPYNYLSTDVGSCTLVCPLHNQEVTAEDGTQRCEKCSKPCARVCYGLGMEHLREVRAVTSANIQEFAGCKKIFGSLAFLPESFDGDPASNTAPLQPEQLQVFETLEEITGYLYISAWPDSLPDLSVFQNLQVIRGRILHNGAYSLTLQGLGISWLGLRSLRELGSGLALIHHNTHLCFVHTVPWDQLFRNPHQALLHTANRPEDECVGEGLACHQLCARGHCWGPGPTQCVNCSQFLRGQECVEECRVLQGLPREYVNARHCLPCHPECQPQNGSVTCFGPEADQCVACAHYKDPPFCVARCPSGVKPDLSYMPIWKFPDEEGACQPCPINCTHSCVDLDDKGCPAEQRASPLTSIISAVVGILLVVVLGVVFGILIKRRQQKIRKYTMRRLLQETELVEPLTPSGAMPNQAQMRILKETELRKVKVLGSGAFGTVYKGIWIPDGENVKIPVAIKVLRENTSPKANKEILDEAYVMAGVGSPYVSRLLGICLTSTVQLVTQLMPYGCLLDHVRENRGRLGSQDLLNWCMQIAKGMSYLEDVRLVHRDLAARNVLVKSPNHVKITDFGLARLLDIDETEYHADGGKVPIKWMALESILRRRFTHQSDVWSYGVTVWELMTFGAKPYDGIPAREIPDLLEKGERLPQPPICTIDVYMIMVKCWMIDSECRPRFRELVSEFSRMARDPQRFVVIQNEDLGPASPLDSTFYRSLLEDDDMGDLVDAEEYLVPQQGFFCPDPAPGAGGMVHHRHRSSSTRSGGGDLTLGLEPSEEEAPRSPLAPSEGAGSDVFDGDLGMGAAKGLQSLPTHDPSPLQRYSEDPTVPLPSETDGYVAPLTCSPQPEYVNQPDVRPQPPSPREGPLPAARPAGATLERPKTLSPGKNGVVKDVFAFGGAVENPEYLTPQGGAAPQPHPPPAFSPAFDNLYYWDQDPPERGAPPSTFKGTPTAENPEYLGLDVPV
Assay [3] in a line: SK-BR-3 cell growth inhibitors, pilot screen, 24 h, human (AID 572).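 Also: compound exposure lasted between 18 and 24 h rather than exactly 24 h; 100% = carrier-treated control wells.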 The following applies: SK-BR-3 viability, CellTiter-Glo luminescence, at 10 µM, stronger effect = lower value.
A short description of assay [4]: HUVEC growth inhibition – cell-based, human, primary screen (AID 575;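 active = viability at or below 30% in both replicate assays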;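 also: 100% = median of untreated cell wells with 0.1% DMSO on each plate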). The following applies: HUVEC proliferation, CellTiter-Glo luminescence, 72 h; at 10 µM; stronger effect = lower value. In a few lines:
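material = primary HUVEC, no more than 12 passages | input = 1250 cells per well | controls = vehicle and MePR control wells | measured by = CTG luminescence | times = 72 h compound incubation | format = collagen-coated 384-well format | read-out = % viability vs DMSO wells | doses = single 10 µM dose, 0.1% DMSO, from 5x medium stock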
For orientation: ATP-based viability assays read luminescence as a measure of living cells.

Assay [5] can be described thus: growth inhibitors of H69AR lung tumor, primary screen, human, duplicate replicates (AID 580;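 active = viability at or under a set limit in both replicates, limit being median viability minus 3 SD, cut at about 48% in these data, passing the limit was not always enough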;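 also: 100% = mean luminescence of untreated wells and 0% = no signal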). The following applies: H69AR lung tumor cells viability, ATP luminescence, 72 h; at 10 µM; stronger effect = lower value.
The nature of assay [6]: reversal of MRP1-mediated doxorubicin resistance, pilot screen, H69AR cells, doxorubicin co-treatment (AID 601;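 active = viability loss from added drug above about 55%, and viability with drug at most 40%, in both replicates, limit read from the data, passing the limit was not always enough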). The following applies: CellTiter-Glo, 72 h, at 10 µM; for differential viability (reversal): stronger effect = higher value.
The nature of assay [7]: 384-well plate pilot, post-Golgi transport modulator project, inhibition of yeast transport mutant growth (AID 636; in the data active = inhibition above about 31%). The following applies: absorbance 615 nm, about 18 h, stronger effect = higher value.
Assay [8] is described as follows: growth suppression of yeast trafficking mutant, preliminary HTS, modulators of trafficking downstream of Golgi apparatus project, 1536-format plate, OD 615 nm (AID 637; in the data active = inhibition above about 30%). The following applies: yeast transport mutant growth, absorbance 615 nm, 18 h; stronger effect = higher value.
The mark [9] stands for this setting: H69AR cells + 2 uM doxorubicin, measured here: viability with 2 uM doxorubicin, stronger effect = lower value.
The mark [10] stands for this setting: H69AR cells, compound alone cytotoxicity.

Usually viability stands for a read-out of living cells in per cent, often relative to untreated cells. By inhibition is commonly meant the relative decrease from the control value, in per cent.

Each structure is given as a SMILES string. The source made the active and inactive calls.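 The calls were made as follows, unless noted: active = viability at or below 10% of carrier control in both of two separate runs; inconclusive = viability at or below 10% in only one of the two runs; inactive = the rest.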

Consider `c1ccc(Oc2ccc(-n3cnnn3)cc2)cc1`, for which the viability in assay [1] is 102%; in assay [3], 102% (inactive); in assay [4], 95.7% (inactive); in assay [5], 94.2% (inactive); in assay [6] (setting [9]) it was 78.8%; in assay [6] (setting [10]), 94.2%. In assay [2], the Her2 level is 122% (inactive). In assay [6] (H69AR cells + 2 uM doxorubicin), the differential viability (reversal) was 15.4% (inactive). Moreover, the inhibition in assay [7] was -0.52% (inactive); in assay [8], -12.2% (inactive).

As to `CCOC(=O)c1c(NC(=O)CSc2nc3c(c(=O)n(C)c(=O)n3C)n2C(C)C)sc(C)c1C`, the viability in assay [1] was 106%; in assay [3], 106% (inactive); in assay [4], 91.4% (inactive); in assay [5] it was 89.9% (inactive); in assay [6] (setting [9]) it was 92.1%; in assay [6] (setting [10]), 89.9%. Moreover, the Her2 level in assay [2] was 94% (inactive). In addition, the differential viability (reversal) in assay [6] (H69AR cells + 2 uM doxorubicin) was -2.12% (inactive). For the same compound, the inhibition is -0.53% (inactive) in assay [7] and -3.23% (inactive) in assay [8].

`COc1ccc(C2=Nn3c(nnc3-c3cccnc3)SC2)cc1`: the viability in assay [1] is 83.5%; in assay [3], 83.5% (inactive); in assay [4], 97.1% (inactive); in assay [5] it was 64.7% (inactive); in assay [6] (setting [9]) it was 81.2%; in assay [6] (setting [10]), 64.7%. Also, the Her2 level in assay [2] is 93.5% (inactive). The differential viability (reversal) in assay [6] (H69AR cells + 2 uM doxorubicin) was -16.5% (inactive). The inhibition in assay [7] is -6.32% (inactive); in assay [8], 0.48% (inactive).

For the compound `Cn1c(=O)c(C(=O)Nc2cccnc2)c(O)c2ccccc21`, the viability was 81% in assay [1]; 81% (inactive) in assay [3]; 105% (inactive) in assay [4]; 88.4% (inactive) in assay [5]; 98.2% in assay [6] (setting [9]); 88.4% in assay [6] (setting [10]). Moreover, in assay [2], the Her2 level is 59.5% (inactive). Moreover, the differential viability (reversal) in assay [6] (H69AR cells + 2 uM doxorubicin) was -9.81% (inactive). For the same compound, the results for the inhibition in assay [7] and in assay [8] were -3.65% (inactive) and 2.46% (inactive), respectively.

Regarding `CCOC(=O)C(NC(=O)c1ccc(OC)cc1)(N1CCOCC1)C(F)(F)F` (stereo not given), the viability in assay [1] is 112%; in assay [3], 112% (inactive); in assay [4], 115% (inactive); in assay [5], 100% (inactive); in assay [6] (setting [9]) it was 102%; in assay [6] (setting [10]), 100%. Besides, in assay [2], the Her2 level was 95.5% (inactive). Besides, the differential viability (reversal) in assay [6] (H69AR cells + 2 uM doxorubicin) is -2.41% (inactive). Besides, the inhibition is -4.81% (inactive) in assay [7] and 0.32% (inactive) in assay [8].

For the compound `CCOC(=O)CCCn1nc(C)n2c(cc3sccc32)c1=O`, the viability is 87.5% in assay [1]; 87.5% (inactive) in assay [3]; 91.8% (inactive) in assay [4]; 102% (inactive) in assay [5]; 81% in assay [6] (setting [9]); 102% in assay [6] (setting [10]). In addition, in assay [2], the Her2 level is 94.5% (inactive). The differential viability (reversal) in assay [6] (H69AR cells + 2 uM doxorubicin) is 20.7% (inactive). Further, the inhibition in assay [7] was -5.07% (inactive); in assay [8], -3.77% (inactive).

Consider `Cc1cc(C)cc(NS(=O)(=O)c2ccc3[nH]c(=O)[nH]c3c2)c1`, for which the viability in assay [1] was 108%; in assay [3], 108% (inactive); in assay [4] it was 90.1% (inactive); in assay [5], 85.5% (inactive); in assay [6] (setting [9]) it was 86%; in assay [6] (setting [10]) it was 85.5%. The Her2 level in assay [2] was 89% (inactive). For the same compound, the differential viability (reversal) in assay [6] (H69AR cells + 2 uM doxorubicin) is -0.57% (inactive). Also, the results for the inhibition in assay [7] and in assay [8] were -2.21% (inactive) and -4.5% (inactive), respectively.

With `O=C(NCCCN1CCOCC1)C1CC(=O)N(CCc2ccccc2)C1` (stereo not given), the viability is 104% in assay [1]; 104% (inactive) in assay [3]; 84.1% (inactive) in assay [4]; 94.8% (inactive) in assay [5]; 86.9% in assay [6] (setting [9]); 94.8% in assay [6] (setting [10]). The Her2 level in assay [2] is 89% (inactive). The differential viability (reversal) in assay [6] (H69AR cells + 2 uM doxorubicin) is 7.94% (inactive). Moreover, the inhibition in assay [7] is -3.68% (inactive); in assay [8], -1.29% (inactive).

For `Cc1ccc(C(=O)N2CCN(C(=O)c3ccc(C)c(C)c3)C(C)C2)cc1C` (stereo not given), the viability in assay [1] was 84.5%; in assay [3] it was 84.5% (inactive); in assay [4], 97.5% (inactive); in assay [5] it was 82.2% (inactive); in assay [6] (setting [9]), 70%; in assay [6] (setting [10]), 82.2%. Moreover, the Her2 level in assay [2] was 81% (inactive). Besides, the differential viability (reversal) in assay [6] (H69AR cells + 2 uM doxorubicin) is 12.2% (inactive). Besides, the figures for the inhibition in assay [7] and in assay [8] were -4.61% (inactive) and -1.67% (inactive), respectively.

`OCCNc1nc2ccc(Cl)cc2[nH]1`: the viability was 84% in assay [1]; 84% (inactive) in assay [3]; 108% (inactive) in assay [4]; 107% (inactive) in assay [5]; 97.9% in assay [6] (setting [9]); 107% in assay [6] (setting [10]). In addition, the Her2 level in assay [2] was 100% (inactive). The differential viability (reversal) in assay [6] (H69AR cells + 2 uM doxorubicin) was 9.03% (inactive). Moreover, the inhibition was -6.89% (inactive) in assay [7] and 5.08% (inactive) in assay [8].

Turning to `COc1ccc(N2CCN(CCCNC(=O)C3CCCN(S(=O)(=O)c4cnc[nH]4)C3)CC2)cc1` (stereo not given), the viability in assay [1] is 95.5%; in assay [3], 95.5% (inactive); in assay [4], 93.4% (inactive); in assay [5], 103% (inactive); in assay [6] (setting [9]), 89%; in assay [6] (setting [10]) it was 103%. For the same compound, the Her2 level in assay [2] was 102% (inactive). Also, the differential viability (reversal) in assay [6] (H69AR cells + 2 uM doxorubicin) is 14% (inactive). In addition, the inhibition in assay [7] is -4% (inactive); in assay [8], -4.26% (inactive).

`CCN(CC)C(=O)CSc1nc2ccc(NC(=O)CSc3nccn3C)cc2s1`: the viability is 88.5% in assay [1]; 88.5% (inactive) in assay [3]; 68.2% (inactive) in assay [4]; 91% (inactive) in assay [5]; 84.8% in assay [6] (setting [9]); 91% in assay [6] (setting [10]). In addition, in assay [2], the Her2 level was 93.5% (inactive). Moreover, the differential viability (reversal) in assay [6] (H69AR cells + 2 uM doxorubicin) was 6.22% (inactive). Further, the inhibition is -4.47% (inactive) in assay [7] and -1.45% (inactive) in assay [8].

Turning to `CN(C)c1nc(Nc2ccc(Cl)cc2)nc(OCC#N)n1`, the viability was 105% in assay [1]; 105% (inactive) in assay [3]; 63.2% (inactive) in assay [4]; 81.8% (inactive) in assay [5]; 96.3% in assay [6] (setting [9]); 81.8% in assay [6] (setting [10]). Further, in assay [2], the Her2 level is 80.5% (inactive). The differential viability (reversal) in assay [6] (H69AR cells + 2 uM doxorubicin) is -14.6% (inactive). The values for the inhibition in assay [7] and in assay [8] were -0.26% (inactive) and 11% (inactive), respectively.

For `O=C1NC2=C(C(=O)CCC2)C(c2ccc3ncccc3c2)N1` (stereo not given), the viability in assay [1] was 106%; in assay [3], 106% (inactive); in assay [4], 115% (inactive); in assay [5], 98.4% (inactive); in assay [6] (setting [9]), 85.8%; in assay [6] (setting [10]), 98.4%. Besides, the Her2 level in assay [2] was 91% (inactive). Moreover, the differential viability (reversal) in assay [6] (H69AR cells + 2 uM doxorubicin) was 12.6% (inactive). Moreover, the inhibition in assay [7] is -1.64% (inactive); in assay [8], 1.9% (inactive).

In the case of `Cc1cccc(N2C(=O)CC(N3CCN(Cc4ccc(Cl)cc4)CC3)C2=O)c1` (stereo not given), the viability in assay [1] was 104%; in assay [3], 104% (inactive); in assay [4] it was 94.7% (inactive); in assay [5], 99.2% (inactive); in assay [6] (setting [9]), 86.9%; in assay [6] (setting [10]), 99.2%. In addition, in assay [2], the Her2 level was 100% (inactive). Moreover, the differential viability (reversal) in assay [6] (H69AR cells + 2 uM doxorubicin) was 12.2% (inactive). Further, the inhibition in assay [7] was -3.87% (inactive); in assay [8], 0.82% (inactive).
